Here are results for 49 compounds from ChEMBL document CHEMBL1154474, “Pharmacophore based discovery of potential antimalarial agent targeting haem detoxification pathway” (Eur J Med Chem, 2008).

The subject of data set [1] is Plasmodium falciparum. Put plainly: Antimalarial activity against chloroquine-resistant Plasmodium falciparum K1 after 48 hrs by [G-3H]hypoxanthine uptake. The note with it: K1, 48 h. The class given is functional, organism-based.
Data set [2] relates to Plasmodium falciparum. Description: Antimalarial activity against chloroquine-resistant Plasmodium falciparum K1. The class given is functional, organism-based.
Data set [3] has as its system Plasmodium falciparum. Put plainly: Antimalarial activity against chloroquine and pyrimethamine-resistant Plasmodium falciparum K1 after 24 hrs by [3H]hypoxanthine uptake. The class given is functional, organism-based.
The subject of data set [4] is Plasmodium falciparum. Description: Antimalarial activity against chloroquine-resistant Plasmodium falciparum K1 after 72 hrs. In kind it is functional, organism-based. The note with it: K1, 72 h.
A short description of data set [5]: Ionisation constant for the compound. In kind it is physicochemical. In a few lines:
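Spectrophotometric pKa determination on a UV spectrometer, with measurements in buffers from pH 5.8 to 11.2 and in 0.1 M NaOH and 0.1 M HCl. The pH 5.8–8.0 buffers were made from 0.1 M KH2PO4/K2HPO4, and the pH 8.4–11.2 buffers from 0.1 M glycine with 0.1 M NaOH. Two constants (pKa1, pKa2) were reported.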

Data set [6] relates to Plasmodium falciparum. Put plainly: Antimalarial activity against chloroquine-resistant Plasmodium falciparum K1 by [3H]hypoxanthine uptake. The class given is functional, organism-based.

Where “and” joins values, the source holds several entries; their conditions need not be identical. Equal values may be shown once. Where a name gives a salt, the structure may show the parent alone.

In data set [1], `Oc1ccc(Cc2ccnc3cc(Cl)ccc23)cc1CN1CCCC1` showed an IC50 of 11.5 nM. In data set [2], `CN(CCCNc1nc2ccc(Cl)cc2n2cccc12)CCCNc1nc2ccc(Cl)cc2n2cccc12` came in with an IC50 of 280 nM. For `CCCCN(CCCC)CCC(C)c1cc2c(Cl)cc(Cl)cc2c2cc(C(F)(F)F)ccc12` (centres undefined), in data set [1], inhibition was half-maximal at 2.8 nM (IC50). Take `C=CC1CN2CCC1C[C@H]2[C@H](O)c1ccnc2ccc(OC)cc12` (single isomer, unassigned) [QUININE]: the IC50 in data set [1] came to 81 nM. With `C[n+]1c2ccc(Br)cc2cc2[nH]c3ccc([N+](=O)[O-])cc3c21`, the IC50 in data set [2] was found to be 100000 nM. Take `Oc1ccc(Nc2ccnc3cc(Cl)ccc23)cc1`: the IC50 in data set [1] stood at 2300 nM. The same measure, in the same setting: the value for `CCN(CC)CCCC(C)NC1=CC=NCC1` (centres undefined) was 15100 nM; that for `C=C[C@@H]1CN2CC[C@@H]1C[C@@H]2[C@@H](O)c1ccnc2ccccc12` was 90.6 nM. Take `CN(C)c1ccc(Nc2c3ccccc3nc3cc(Cl)ccc23)cc1`: in data set [3] (Plasmodium falciparum, K1), the IC50 turned out to be 1100 nM. Consider `Oc1c(CN2CCCC2)cc(Nc2c3ccccc3nc3cc(Cl)ccc23)cc1CN1CCCC1`, for which, in data set [1], the IC50 is 9.1 nM.

For the compound `CN(C)c1ccc(Nc2c3ccccc3nc3cc(N)ccc23)cc1`, the IC50 in data set [3] is 800 nM and 350 nM. As to `CCN(CC)CCCC(C)Nc1c2ccc(Cl)cc2nc2ccc(OC)cc12` (centres undefined) [QUINACRINE], in data set [1], the IC50 was 43 nM. For `O=C1CC(c2ccc(Cl)cc2Cl)CC2Sc3ccc(Cl)cc3C(=O)C12` (centres undefined), in data set [4], the IC50 worked out at 16 nM.

For `CN(C)CCCN(C)CCCN1c2ccccc2Sc2ccccc21`, in data set [2], the IC50 was determined as 1000 nM.

In data set [2], `CN(C)CCCN(CCCN(C)C)CCCN1c2ccccc2Sc2ccc(Cl)cc21` returned an IC50 of 420 nM. With `CS(=O)(=O)Nc1ccc(Nc2c3ccc(Cl)cc3nc3cc(Cl)ccc23)cc1`, inhibition in data set [3] (Plasmodium falciparum, K1) was half-maximal at 350 nM (IC50).

Compound `CCOc1ccc(/C=C/C(=N\NC(=O)c2cccnc2)c2ccc(O)cc2)cc1OC` came in with a pKa in data set [5] of 6.87. In data set [2], `CN(C)CCCC(=O)Nc1ccc2c(c1)Sc1ccc(Cl)cc1N2CCCN(C)C` displayed an IC50 of 2000 nM.

For the compound `C[n+]1c2ccc(Cl)c(Cl)c2cc2[nH]c3ccccc3c21`, the IC50 in data set [2] stood at 440 nM. In data set [1], `CCN(CC)Cc1cc(Nc2ccnc3cc(Cl)ccc23)cc(-c2ccc(Cl)cc2)c1F` registered an IC50 of 69 nM. The compound `CCN(CC)Cc1cc(Nc2ccncc2)ccc1O` gave an IC50 in data set [1] of 1300 nM. Take `C[n+]1c2ccc(Cl)cc2cc2[nH]c3cc(Cl)ccc3c21`: the midpoint of inhibition in data set [2], the IC50, lay at 45 nM. Same read-out and setting: the value for `CN(C)CCCN1c2ccc(NCc3cnc[nH]3)cc2Sc2ccc(Cl)cc21` was 1800 nM. On to `CNc1ccc(Nc2c3ccccc3nc3cc(Cl)ccc23)cc1`, for which the IC50 in data set [3] (Plasmodium falciparum, K1) was determined as 1200 nM. The compound `CC(C)(C)NCc1cc(Nc2ccnc3cc(Cl)ccc23)cc(-c2ccc(Cl)cc2)c1O` [TEBUQUINE] gave an IC50 in data set [1] of 13 nM.

In turn, `CC(CCCN)Nc1ccnc2cc(Cl)ccc12` (centres undefined) [BIDESETHYL CHLOROQUINE] had an IC50 in data set [1] of 1340 nM.

Compound `CCNCc1cc(Cc2ccnc3cc(Cl)ccc23)ccc1O` showed an IC50 in data set [1] of 38.8 nM. For `NCc1cc(Cc2ccnc3cc(Cl)ccc23)ccc1O`, in data set [1], the midpoint of inhibition, the IC50, lay at 166 nM. On the same count and under the same terms, the value for `CC(c1cc(C(F)(F)F)nc2c(C(F)(F)F)cccc12)C1CCCCN1` (centres undefined) was 9.4 nM.

In the case of `N=C(N)c1ccc(OCCCOc2ccc(C(=N)N)cc2)cc1` [PROPAMIDINE], the IC50 in data set [6] came out at 5.6 nM. In data set [2], `CCN(CC)CCCC(C)Nc1cc(CCCCCCCCCCCCc2cc(NC(C)CCCN(CC)CC)c3ccccc3n2)nc2ccccc12` (centres undefined) showed an IC50 of 16 nM.

`N=C(N)c1ccc(/N=N/Nc2ccc(C(=N)N)cc2)cc1` [DIMINAZENE] returned an IC50 in data set [6] of 190 nM. Still for that read-out and setting: the value for `N=C(N)c1ccc(/C=C/c2ccc(C(=N)N)cc2)cc1` [STILBAMIDINE] was 27 nM. Take `CCN(CC)Cc1cc(Nc2ccnc3cc(Cl)ccc23)cc(-c2ccc(Cl)cc2)c1` [DEHYDROXY TEBAQUINE]: 69.3 nM corresponded to half-maximal inhibition in data set [1] (IC50). For `CS(=O)(=O)Nc1ccc(Nc2c3ccccc3nc3cc(Cl)ccc23)cc1`, in data set [3] (Plasmodium falciparum, K1), 1000 nM corresponded to half-maximal inhibition (IC50). `C[n+]1c2ccccc2c(C(=O)O)c2[nH]c3ccc(Br)cc3c21` displayed an IC50 in data set [2] of 260 nM.

Regarding `C[n+]1c2ccccc2cc2[n-]c3ccccc3c21` [CRYPTOLEPINE HYDROCHLORIDE], inhibition in data set [2] was half-maximal at 100000 nM (IC50).

On to `NS(=O)(=O)c1ccc(Nc2c3ccc(Cl)cc3nc3cc(Cl)ccc23)cc1`, for which inhibition in data set [3] (Plasmodium falciparum, K1) was half-maximal at 620 nM (IC50).

In data set [1], `C=C[C@@H]1CN2CC[C@@H]1C[C@H]2[C@H](O)c1ccnc2ccccc12` showed an IC50 of 56.2 nM. Take `CN(C)CCC/N=C1\CC(c2ccc(Cl)cc2Cl)CC2Nc3ccc(Cl)cc3C(=O)C12` (centres undefined): the concentration for half-maximal inhibition (IC50) in data set [4] stood at 9.5 nM. Turning to `CC(CCCN1CCCC1)Nc1ccnc2cc(Cl)ccc12` (centres undefined) [Chloroquine-pyrolidinyl], in data set [1], the IC50 amounted to 89.6 nM. On the same count and under the same terms, the value for `CC(C)(C)NCc1cc(Cc2ccnc3cc(Cl)ccc23)ccc1O` was 9.1 nM. Still for that read-out and setting: the value for `CCN(CC)Cc1cc(Cc2ccnc3cc(Cl)ccc23)ccc1O` was 18 nM. Take `CCN(CC)CCCC(C)Nc1cc(CCCCCCCCCCc2cc(NC(C)CCCN(CC)CC)c3ccccc3n2)nc2ccccc12` (centres undefined): half-maximal inhibition in data set [2] (IC50) required 17 nM.

`CN(C)CCCC(=O)Nc1ccc2c(c1)Sc1ccc(Cl)cc1N2C`: the IC50 in data set [2] stood at 7000 nM. On to `C[n+]1c2ccccc2cc2[nH]c3cc([N+](=O)[O-])cc([N+](=O)[O-])c3c21`, for which, in data set [2], the midpoint of inhibition, the IC50, lay at 650 nM. Still for that read-out and setting: the value for `C[n+]1c2ccccc2cc2[nH]c3c([N+](=O)[O-])cccc3c21` was 6300 nM.

Compound `C=CC1CN2CCC1C[C@@H]2[C@@H](O)c1ccnc2ccc(OC)cc12` (single isomer, unassigned) [QUINIDINE] displayed an IC50 in data set [1] of 51 nM.

`O=C1CC(c2ccc(C(F)(F)F)cc2)CC2C1C(=O)c1cc(Cl)ccc1N2O` (centres undefined) came in with an IC50 in data set [4] of 400 nM.
